Assay results of several laboratories.
Lines come from different studies, so protocols differ.
Target: Mitogen-activated protein kinase kinase kinase 2 (MAP3K2, Homo sapiens, UniProt Q9Y2U5)
One construct used (Q9Y2U5 1-619): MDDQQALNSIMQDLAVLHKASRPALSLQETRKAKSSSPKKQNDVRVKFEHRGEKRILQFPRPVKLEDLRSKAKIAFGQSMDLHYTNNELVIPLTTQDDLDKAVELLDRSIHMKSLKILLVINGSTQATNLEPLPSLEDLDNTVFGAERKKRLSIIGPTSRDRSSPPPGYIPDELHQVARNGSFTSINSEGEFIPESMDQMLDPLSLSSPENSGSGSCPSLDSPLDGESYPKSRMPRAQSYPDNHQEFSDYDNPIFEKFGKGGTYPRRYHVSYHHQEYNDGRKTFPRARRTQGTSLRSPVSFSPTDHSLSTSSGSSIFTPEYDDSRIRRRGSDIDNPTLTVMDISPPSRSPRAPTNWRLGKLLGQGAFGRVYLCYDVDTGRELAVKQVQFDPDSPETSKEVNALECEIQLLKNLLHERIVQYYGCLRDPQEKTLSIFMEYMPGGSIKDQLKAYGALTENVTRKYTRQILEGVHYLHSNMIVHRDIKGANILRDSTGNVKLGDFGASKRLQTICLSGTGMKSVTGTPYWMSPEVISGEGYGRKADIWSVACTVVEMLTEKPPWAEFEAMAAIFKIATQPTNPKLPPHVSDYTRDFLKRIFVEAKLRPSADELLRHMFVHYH

SMILES | test | conditions | remaining binding
N[C@@H]1CCN(c2nccc(-c3cnn4ncccc34)n2)C1 | binding | 1 µM | 100%
O=C(Nc1cccnn1)N1CC(C/C=C/c2cncc(Oc3ccc(C(F)(F)F)cn3)n2)C1 | cell-free assay, competition with immobilised ligand | 1 µM | 79%
O=C(c1ccc(Nc2ncc(Cl)c(-c3cc4ccccc4s3)n2)cc1)N1CCC(N2CCCC2)CC1 | binding, competition with immobilised ligand | 1 µM | 20%
O=C(Nc1ccc(Oc2ccc(F)cc2)cc1)N1CCc2ncccc2[C@H]1c1ccc(F)cc1 | cell-free assay, competition with immobilised ligand | 1 µM | 89%
O=C(NCC1CCOCC1)c1n[nH]cc1NC(=O)c1c(F)cccc1F | binding, competition with immobilised ligand | 1 µM | 73%
O=C(Nc1cccnn1)N1CCC(=Cc2cccc(Oc3ccc(C(F)(F)F)cn3)c2)CC1 | cell-free assay, competition with immobilised ligand | 1 µM | 100%
O=C(c1ccc(Nc2nccc(-c3cc4ccccc4s3)n2)cc1)N1CCC(N2CCCC2)CC1 | binding, competition with immobilised ligand | 1 µM | 43%
O=C(O)[C@@H]1[C@@H](Cn2nnc3ccccc3c2=O)CC[C@H]1C(=O)c1ccc(OCCC2CCOCC2)cc1 | cell-free assay, competition with immobilised ligand | 1 µM | 100%
C[C@@H]1CCN(c2nccc(-c3cnn4ncccc34)n2)C1 | binding | 1 µM | 79%
CCCCN(CCCC)C(=O)CN1C[C@@H](c2cc(OC)c3c(c2)OCO3)[C@H](C(=O)O)[C@H]1CC(C)(C)CCC | cell-free assay, competition with immobilised ligand | 1 µM | 84.6%
COc1ncc2cc3ccccc3nc2c1C#N | cell-free assay, competition with immobilised ligand | 5 µM | 91%
F[C@@H]1CCN(c2nccc(-c3cnn4ncccc34)n2)C1 | binding | 1 µM | 92%
Cc1c(NC(=O)c2cc(C(N)=O)nc3cc(F)ccc23)c(C(F)(F)F)nn1Cc1ccc(C(C)(C)C)cc1 | cell-free assay, competition with immobilised ligand | 1 µM | 100%
C=CC(=O)N1CCC(C(=O)NCC(=O)N2CCN(c3nc(-c4cnc(N)nc4C(F)F)nc(N4CCOCC4)n3)CC2)CC1 | binding, competition with immobilised ligand | 1 µM | 69%
C[C@@H](c1ccc(-n2cnc3c(N)ncnc32)cc1)N1CCc2nn(C)c(Cc3ccccc3)c2C1=O | binding, competition with immobilised ligand | 0.1 µM | 57%
CN(CCCC(F)(F)F)c1nccc(-c2cnn3ncccc23)n1 | binding | 1 µM | 96%
O=C(NCCCN1CCOCC1)c1ccc(Nc2ncc(Cl)c(-c3ccc(Cl)s3)n2)cc1 | binding, competition with immobilised ligand | 1 µM | 2.3%
CN(C)c1ncc(F)c(-c2cnn3ncccc23)n1 | binding | 1 µM | 81%
Nc1ncc2c(n1)-c1c([nH]c3ccc(C#CC4CC4)cc13)CCCC2 | binding, competition with immobilised ligand | 1 µM | 85%
COc1cnc(Nc2cccc(S(N)(=O)=O)c2)nc1N1CCN(c2ccccc2)CC1 | binding, competition with immobilised ligand | 1 µM | 68%
CC1CCCN1c1nccc(-c2cnn3ncccc23)n1 (stereo not drawn) | binding | 1 µM | 98%
